# ERp5 block – blocks human ERp5 reductase activity on insulin | Q15084 | ERp5 insulin aggregation, absorbance 650 nm, 90 min | inhibition, % at 9.99 µM | 350,000 tested, 0.05% active | AID 651711;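 active means mean replicate inhibition above about 25%, with every replicate also reaching it, limit read from the data, passing the limit was not always enough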
# Target sequence (Q15084 whole entry, looked up): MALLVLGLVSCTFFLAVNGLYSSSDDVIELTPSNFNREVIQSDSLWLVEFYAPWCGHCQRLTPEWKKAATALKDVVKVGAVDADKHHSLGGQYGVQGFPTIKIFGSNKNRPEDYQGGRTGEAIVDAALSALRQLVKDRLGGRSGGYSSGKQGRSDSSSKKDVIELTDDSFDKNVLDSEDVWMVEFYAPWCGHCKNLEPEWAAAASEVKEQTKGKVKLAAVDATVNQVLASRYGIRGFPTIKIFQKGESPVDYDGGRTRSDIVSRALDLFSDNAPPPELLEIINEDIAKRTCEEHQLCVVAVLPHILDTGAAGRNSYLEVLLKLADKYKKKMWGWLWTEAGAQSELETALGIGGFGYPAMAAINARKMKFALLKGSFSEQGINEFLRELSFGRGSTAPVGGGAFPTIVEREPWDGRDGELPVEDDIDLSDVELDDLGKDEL
# PDI turbidity – PDI (human) enzyme inhibition | inhibition, % at 10 µM | P07237 | 350,000 tested, 0.052% active | PDI insulin aggregation turbidity, A650, 90 min;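 active means mean inhibition across replicates of 30% or more, whatever share of single replicates reach that level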
# CAL PDZ FP-1 – human CAL PDZ-peptide interaction inhibition | Q9HD26 | purified CAL PDZ, TMR-peptide fluorescence polarization, 1 h | inhibition, % at 20 µM | 330,000 tested, 0.02% active | AID 504414;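 active means highest replicate inhibition of at least 40%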;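 further: plate controls were DMSO neutral control wells for no effect and unlabeled competitor peptide control wells for full effect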
#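 Test system: purified CerCALP PDZ construct; Compound dosing: one concentration, 20 µM compound; Also added: TMR-labelled reporter peptide T*-PRC34 bound in PDZ groove; Read-out: inhibition from polarization loss; Controls: unlabelled peptide and DMSO controls; Signal: FP readout, S and P plane fluorescence; Incubation: 1 h at RT.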
# CAL PDZ FP-2 – blocks peptide binding to the human CAL PDZ domain; Q9HD26; purified CAL PDZ, TMR-peptide fluorescence polarization, 1 h; inhibition, % at 24.9 µM; 300,000 tested, 0.92% active;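 active means mean inhibition of at least 30% with at least half of replicates also reaching 30%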;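 further: 0% = DMSO neutral control and 100% = excess unlabeled competitor peptide PRC23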
# RAD52 inh – blocks human RAD52 DNA annealing; AID 651710; P43351; 360,000 tested, 0.46% active; recombinant RAD52 DNA annealing, FRET fluorescence; inhibition, % at 18.7 µM;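 active means every replicate showing at least 50% inhibition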
# RAD54 branch – blocks human RAD54 Holliday junction branch migration; Q92698; FAM/BHQ fluorescence; inhibition, % at 10.4 µM; 360,000 tested, 0.14% active;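 active means mean normalized replicate activity at least 40 and at least half of replicates scoring 40 or more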;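 further: 0% = median of neutral control wells and 100% = median of positive control wells; inhibitors cause a drop in the FAM fluorescence signal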
# Starred values were filed as active, the others as inactive; . = no result given; ! = a repeat was not active. In the library only some 1% were active in any assay of this set; here they are far more common.
SMILES,ERp5 block,PDI turbidity,CAL PDZ FP-1,CAL PDZ FP-2,RAD52 inh,RAD54 branch
Cc1cccc(C)c1N(CC(=O)N1CCOCC1)S(C)(=O)=O,1,2,.,44*,-12,-7
O=S(=O)(c1cccc(Cl)c1)N1[C@@H]2CNC[C@H]1C2c1ccc(-c2cccc(F)c2)cc1 (some centres undefined),3,.,.,.,54*!,.
C[C@@H]1CN([C@@H](C)CO)C(=O)c2cc(NS(=O)(=O)c3ccc(F)cc3)ccc2O[C@@H](C)CCCCO[C@H]1CN(C)Cc1ccc2c(c1)OCO2,2,.,.,.,26,-3
C[C@@H]1CN([C@@H](C)CO)S(=O)(=O)c2ccc(C#Cc3ccccc3)cc2O[C@@H]1CN(C)C(=O)CN(C)C,1,.,.,.,51*,-3
CCn1ncc(Br)c1C(=O)Nc1cc(C)on1,6,-1,-1,41*,-8,5
C[C@@H]1CN([C@@H](C)CO)C(=O)c2cc(NC(=O)NC3CCCCC3)ccc2O[C@H]1CN(C)Cc1ccncc1,-1,.,.,.,17,6
Cc1noc(C)c1S(=O)(=O)N(C)C[C@H]1OCCCC[C@@H](C)Oc2ccc(NS(=O)(=O)c3cccs3)cc2C(=O)N([C@@H](C)CO)C[C@@H]1C,2,.,.,.,-211,0
O=S(=O)(c1cccc(F)c1)N1[C@@H]2CNC[C@H]1C2c1ccc(-c2ccc(F)cc2)cc1 (some centres undefined),2,.,.,.,-45,.
Cc1sc2ncnc(OCC(=O)Nc3ccc4c(c3)OCCO4)c2c1C,.,3,-1,-4,.,8
CCC/C(O)=C1\C(=O)CC(C)(C)CC1=Nc1ccc(OC)cc1OC,.,16,0,60*,.,-7
COCCNC(=O)C[C@@H]1CC[C@@H]2[C@@H](COc3ccc(NS(=O)(=O)c4ccc(Cl)cc4)cc3C(=O)N2C)O1,.,.,.,.,.,-2
CN(Cc1nc2ccccc2c(=O)[nH]1)C(=O)c1cccc(NC(=O)c2cccs2)c1,5,-6,-1,66*,-10,7
COc1cccc(NC(=O)Nc2ccc3c(c2)C(=O)N(C)C[C@H](OC)[C@H](C)CN(C)[C@@H](C)CO3)c1,3,.,.,.,93*,0
C/C=C/c1ccc(C2[C@@H]3CN(Cc4ccc5c(c4)OCO5)C[C@H]2N3)cc1 (some centres undefined),2,.,.,.,61*!,.
COCC(=O)N[C@H]1C=C[C@H](CC(=O)NCc2ccc(Cl)cc2)O[C@H]1CO,2,.,.,.,-8,-8
CCOc1ccccc1NC(=O)C(=O)N/N=C/c1cc(Br)ccc1O,0,-8,0,67*,-13,.
O=C(COC(=O)c1ccccc1)Nc1cccc(S(=O)(=O)NC2=NCCCCC2)c1,-2,-3,-2,-2,-14,.
COc1ccc(C(=O)O/N=C(\N)c2ccccc2)cc1OC,0,8,.,43*,-8,-7
COc1ccc(NC(=O)Nc2ccc3c(c2)C(=O)N([C@@H](C)CO)C[C@@H](C)[C@@H](CN(C)Cc2ccccc2)OCCCC[C@@H](C)O3)cc1,-2,.,.,.,53*,0
C[C@H](CO)N1C[C@H](C)[C@H](CN(C)C(=O)C2CC2)Oc2cc(C#C[C@@H](C)O)ccc2S1(=O)=O,-4,.,.,.,8,-2
CN(C)C(=O)[C@H]1[C@H](CO)[C@H]2Cn3c(ccc(C4=CCCCC4)c3=O)[C@@H]1N2Cc1ccncc1,5,.,.,.,-8,1
Cc1cc(=O)n2nc(N3CCCC(C(=O)NCc4ccccc4)C3)sc2n1 (centres undefined),2,.,0,.,-12,0
C/C(=N\NC(N)=O)c1ccccc1,2,10,-3,-2,-4,.
NC(=S)N=Nc1c(O)n(Cc2ccccc2)c2ccccc12,2,15,0,0,-15,0
S=C(Nc1cccnc1)NC1CC2CCC1C2 (centres undefined),2,15,0,38*,-1,5
SMILES,ERp5 block,PDI turbidity,CAL PDZ FP-1,CAL PDZ FP-2,RAD52 inh,RAD54 branch
COc1ccc(CCn2nc(C)c([N+](=O)[O-])c2C)cc1,-1,-4,1,38*,-16,2
N=c1sccn1CC(=O)Nc1cccc(Oc2ccccc2)c1,-2,1,.,38*,12,-2
CC(C)NC(=O)Nc1cccc2c1O[C@@H](CN(C)Cc1ccc(C(=O)O)cc1)[C@@H](C)CN([C@@H](C)CO)C2=O,-6,.,.,.,-2,1
CN(C(=O)COC(=O)CCC(=O)c1ccccc1)c1c(N)n(Cc2ccccc2)c(=O)[nH]c1=O,-7,3,-2,-3,-22,.
N#C[C@@H]1[C@@H](c2ccc(-c3ccc(F)cc3)cc2)[C@H](CO)N1c1nc(-c2ccccc2)cs1,11,.,.,.,-38,-13
COc1ccc(S(=O)(=O)N2[C@@H]3CNC[C@H]2C3c2ccc(-c3cccc(C)c3)cc2)cc1 (some centres undefined),5,.,.,.,65*!,.
O=C(/C=C/c1ccc2c(c1)OCO2)c1ccc(O)cc1O,5,73*,-1,.,-6,-1
O=C1c2cccc3cccc(c23)C(=O)N1Cc1cccnc1,-2,9,-1,-2,-12,.
Cc1ccccc1Cn1c2ccccc2c2cnn(CC(=O)NCCCN3CCOCC3)c(=O)c21,0,1,-3,-3,-6,6
C[C@H](O)C#Cc1cnc2c(c1)C(=O)N([C@H](C)CO)C[C@H](C)[C@@H](CN(C)CC1CCCCC1)O2,.,.,.,.,-3,17
Cc1noc(C)c1NC(=O)Nc1cccc2c1O[C@@H](CN(C)S(=O)(=O)c1cn(C)cn1)[C@@H](C)CN([C@H](C)CO)C2=O,-3,.,.,.,5,5
CCSc1nnc(NC(=O)Cc2ccc(OC)c(S(=O)(=O)N3CCOCC3)c2)s1,.,-9,-1,39*,.,-8
Nc1ccc(Oc2ccc([N+](=O)[O-])cc2[N+](=O)[O-])cc1,2,2,1,1,-10,10
CCC(=O)N1CN(S(=O)(=O)c2ccc(C)cc2)CC1C (centres undefined),.,-1,0,42*,.,-2
CCCCCCn1nc(C(=O)N(CCCC)c2c(N)n(CCC)c(=O)[nH]c2=O)c2ccccc2c1=O,-18,-10,2,47*,-15,-12
Cc1ccc(S(=O)(=O)Nc2ccc3c(c2)C(=O)N([C@H](C)CO)C[C@H](C)[C@H](CN(C)CC2CCCCC2)OCCCC[C@@H](C)O3)cc1,-3,.,.,.,55*,-5
O=C1C2C3CC(C(Br)C3Br)C2C(=O)N1c1ccccn1 (centres undefined),.,1,-1,44*,.,4
COc1ccc(C(C)NC(=O)c2ccc(Cl)cc2)cc1OC (centres undefined),.,-6,1,-3,.,.
O=c1cc(-c2cccnc2)oc2c1ccc1ccccc12,-5,-7,.,.,9,60*
C[C@@H]1CN([C@@H](C)CO)C(=O)c2cc(NS(=O)(=O)c3cccs3)ccc2O[C@@H]1CN(C)S(=O)(=O)c1ccc(Cl)cc1,-1,.,.,.,-8,12
